# G6PDH CS: inhibits Leuconostoc G6PDH, flagging false hits in G6PDH-based assays | inhibition, % at 5 µM | Purified L. mesenteroides G6PDH, diaphorase/resazurin coupled fluorescence, 45 min | actives 0.12% (n = 200,000); in the data active means inhibition above about 50%
# Diaph inh CS: counter-screen for diaphorase-based assays: diaphorase inhibitors and chemical oxidizers; inhibition, % at 20 µM; actives 0.69% (n = 190,000); diaphorase resazurin-to-resorufin fluorescence, NADH, 16 min; bacterial (C. kluyveri) enzyme, not human;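 active means primary screen inhibition at 20 µM above a set limit, cut at about 50% in these data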;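 further: plate controls were DMSO with full reaction for no effect and wells lacking NADH for full effect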
#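 Benchmarks: positive control wells lacking NADH, neutral wells with DMSO only. System: bacterial diaphorase enzyme (C. kluyveri). Input: 0.14 U/mL diaphorase, enzyme working solution. Detection: resorufin fluorescence, excitation 544 nm, emission 590 nm. Times: 16-min room-temperature incubation before reading.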
# DTT redox prof: compounds producing H2O2 with reducing agent – biochemical, NIH compound library profiling, artefact control for MLSCN library redox annotation, primary screen; DTT-dependent redox cycling H2O2, phenol red/HRP absorbance; 100% = 100 µM peroxide control, 0% = buffer; activation, % at 10 µM; actives 0.03% (n = 200,000);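 active means activation of at least 50% relative to the plate's high and low controls in the primary single-dose screen; inactive means activation below 50%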;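 further: compound incubated with DTT at 0.8 mM final as the reducing agent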
# PMI act hi M6P: activators of human phosphomannose isomerase at near-saturating mannose 6-phosphate | P34949 | coupled PMI enzyme assay, resazurin fluorescence, 20 min; hits give high values; 1 = untreated enzyme, 0 = substrate-free blank | activation factor at 20 µM | actives 0.34% (n = 190,000) | AID 1216;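 active means activation factor of 2 or more at 20 µM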
# Target sequence (P34949 whole entry, looked up): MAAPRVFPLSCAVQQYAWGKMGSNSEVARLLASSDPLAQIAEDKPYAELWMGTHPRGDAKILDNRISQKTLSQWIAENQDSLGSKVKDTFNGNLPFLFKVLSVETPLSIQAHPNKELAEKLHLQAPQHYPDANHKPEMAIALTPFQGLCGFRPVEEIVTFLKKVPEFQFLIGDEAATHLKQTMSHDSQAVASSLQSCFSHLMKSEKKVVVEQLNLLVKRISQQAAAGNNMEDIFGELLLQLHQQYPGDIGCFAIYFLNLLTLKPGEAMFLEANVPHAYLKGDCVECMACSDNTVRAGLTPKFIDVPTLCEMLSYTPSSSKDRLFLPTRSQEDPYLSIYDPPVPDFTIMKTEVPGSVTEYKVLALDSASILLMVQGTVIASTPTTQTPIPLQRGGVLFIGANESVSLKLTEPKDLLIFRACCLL
#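 Material: human phosphomannose isomerase with PGI, G6PDH, diaphorase coupling enzymes / Reagent: Man-6-P substrate 1.0 mM / Dosing: single compound dose of 20 µM, 1% DMSO final / Incubation: enzyme reaction with compound 20 min at room temperature / Signal: resorufin fluorescence (Ex 544/Em 590 nm) from resazurin via diaphorase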
# PMI activator: increases human mannose-6-phosphate isomerase activity | actives 0.005% (n = 190,000) | purified human PMI, coupled resazurin fluorescence, 20 min; hits give high values; 1 = vehicle control, 0 substrate-free wells | activation factor at 20 µM;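 active means activation factor of 2 or more at 20 µM, relative to plate controls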
# Diaph act CS: diaphorase activation or chemical reduction counter-screen | Diaphorase/resazurin coupled assay, resorufin fluorescence, 16 min; hits give high values; 1 = vehicle wells, 0 = NADH-free wells | activation factor at 20 µM | actives 0.005% (n = 190,000) | AID 1229;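 active means diaphorase activity raised at least twofold by the compound at 20 µM; inactive means activation factor below 2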
#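 Measured by – red resorufin fluorescence at 544/590 nm excitation/emission · Test system – Clostridium kluyveri diaphorase, purified enzyme · Incubation – reaction time 16 min, room temperature · Buffer or medium – 50 mM HEPES pH 7.4 with 4.542 mM MgCl2, 0.005% Tween 20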
# Starred values were filed as active, the others as inactive; . = not tested or not shown. A selection: hits, their analogues and other compounds. The true share with any hit is near 1.1%.
SMILES,G6PDH CS,Diaph inh CS,DTT redox prof,PMI act hi M6P,PMI activator,Diaph act CS
O=c1sc(/C=N/Nc2ccccc2)c(Cl)n1Cc1ccccc1,6,21,1,2.1*,1.4,0.8
CC(Sc1nc2c(cc1C#N)CCCCC2)C(=O)O (stereo unspecified),2,4,1,1,1,1
COc1ccc(C)cc1N=Nc1ccc(O)c2ncccc12,8,26,0,0.7,1,0.7
CCOC(=O)C1(C)/C(=N/Nc2ccc(S(N)(=O)=O)cc2)C(=O)C(=O)N1c1ccccc1 (stereo unspecified),11,11,0,0.7,1.1,0.9
COc1ccc(-c2cc3nnc(-c4ccccc4)nc3s2)cc1,-2,8,3,2.5*,1.6,0.9
CC1(O)N(CCC(=O)Nc2cccc(F)c2)C(=O)OC12CCCCC2 (stereo unspecified),13,-5,-1,1,1.1,1
CC1(C)CNc2cc(N)ccc2S1,18,72*,-2,0.2,0.2,0.3
Cc1ccc2nc3c(cc(C(=O)NCc4ccco4)c(=N)n3Cc3ccco3)c(=O)n2c1,5,.,12,.,.,.
O=C(c1ccc(Cl)cc1)c1oc2ccccc2c1CS(=O)c1ccccc1 (stereo unspecified),3,4,-5,2.2*,1.3,1
COc1ccccc1CNc1ccc(N2CCCCC2)cc1,-14,65*,1,0.4,0.3,0.3
COc1ccc(-c2c3c([nH]c(=S)c2C#N)CCC3)cc1,-17,11,-3,2.1*,1.6,0.9
COc1ccccc1N1CCN(C(=O)NC23CC4CC(CC(C4)C2)C3)CC1,-1,14,0,0.9,0.9,0.9
N/C(Cc1ccc(Cl)cc1)=N\OC(=O)C1CCCCC1,1,-12,1,1.1,1.1,1.1
CS(=O)(=O)N1CCN(c2ccc([N+](=O)[O-])c(SCc3ccco3)c2)CC1,13,57*,0,0.6,0.9,0.4
Cc1ccc(S(=O)(=O)Oc2ccc(/C=C(/NC(=O)c3ccccc3)C(=O)NC(C)C(=O)O)cc2)cc1 (stereo unspecified),15,1,-1,1,1,1
CN=c1scc(-c2cccs2)n1/N=C/c1ccccc1O,-2,19,0,0.9,0.9,0.8
O=C(CN1C(=O)CC(c2ccccc2)S(=O)(=O)c2ccccc21)N1CCCC1 (stereo unspecified),-1,10,0,1,1.1,0.9
CCN(CC)C(=O)CSc1nc2c(sc(=S)n2-c2ccccc2)c(=O)n1Cc1ccco1,-2,51*,1,0.9,0.8,0.5
C[C@@H]1O[C@@H](Oc2c(-c3cc(O)c(O)c(O)c3)oc3cc(O)cc(O)c3c2=O)[C@H](O)[C@H](O)[C@H]1O,34,71*,1,0.5,0.3,0.3
CN=c1scc(C)n1/N=C/c1ccc(O)c(O)c1O,41,76*,-1,0.2,0.2,0.2
Cc1cccc2nc(-c3ccco3)c(Nc3ccc4c(c3)OCO4)n12,9,72*,0,0.7,0.9,0.3
CC1CCCN(C(=S)SCC(=O)c2cc(Br)cc(Br)c2O)C1 (stereo unspecified),23,62*,0,0.5,0.3,0.4
Cc1ccc(S(=O)(=O)O/N=C2\CCCc3ccccc32)cc1,8,32,0,1,0.9,0.7
Cc1cccc(-n2c(=S)[nH]c3c(oc4ccccc43)c2=O)c1,-2,64*,0,0.9,1,0.4
COc1ccc(OC)c(C2CC(=O)N3CN(c4cccc(Cl)c4C)CSC3=C2C#N)c1 (stereo unspecified),7,52*,-1,0.9,0.5,0.5
SMILES,G6PDH CS,Diaph inh CS,DTT redox prof,PMI act hi M6P,PMI activator,Diaph act CS
CCOC(=O)c1oc2nc(C(C)C)c3c(c2c1N)CC(C)(C)OC3,12,68*,-1,0.9,1,0.3
CN(C)CC(C)(C)CNC(C(=O)Nc1ccc(Cl)cc1C(F)(F)F)c1ccccc1 (stereo unspecified),9,-15,-1,1,1,1.1
O=C(Cn1cnc([N+](=O)[O-])n1)NC1CC1,5,-2,-1,1.1,1.2,1
CCOC(=O)c1c(C)c(/C=N/Nc2ccccc2)n(C)c1C,-5,13,-1,2.5*,1.7,0.9
CC(=O)C1=C(S(=O)(=O)c2ccc(C)cc2)CS(=O)(=O)C1,10,12,0,0.6,0.5,0.9
O=C(N/N=C\c1ccc(-c2ccccc2[N+](=O)[O-])o1)C1COc2cc3ccccc3cc2O1 (stereo unspecified),19,64*,1,0.3,0.3,0.4
Cc1ccc(S(=O)(=O)Nc2ccc(O)c3ncccc23)cc1,50*,57*,-3,0.7,0.6,0.4
O=C(O)CCCNc1cc(N2CCC3(CC2)OCCO3)c2noc3c2c1C(=O)c1ccccc1-3,39,50*,-3,0.5,0.8,0.5
Cc1cc(C)c(S(=O)(=O)/N=C2/C=C(SCC(=O)O)C(=O)c3ccccc32)cc1C,51*,29,0,1.3,1.2,0.7
Cc1cc(=S)c2cccc(C)c2[nH]1,5,6,11,2.7*,1.7,0.9
Cc1ccc(C(=O)ONc2ccc(N=NC(=O)c3ccccc3O)cc2)cc1,4,54*,0,1.1,1,0.5
O=C(c1ccccc1)c1coc2ccc(O)c(Cl)c12,12,-3,2,1.1,1,1
O=C(NN=C1CCCC1)c1n[nH]c2c1CCC2,20,5,0,0.9,0.9,0.9
Cc1c(N=c2scc(-c3ccccc3)n2C)c(=O)n(-c2ccccc2)n1C,4,6,-1,1.1,1.2,0.9
Cc1c(C(=O)c2ccc(Cl)cc2[N+](=O)[O-])c2ccccn2c1CCC#N,-1,64*,0,0.5,0.6,0.4
O=C(CCl)Nc1ccc(N2CCCCCC2)cc1,4,8,-1,0.7,0.9,0.9
Cc1c(N=C2Nc3cccc4cccc2c34)c(=O)n(-c2ccccc2)n1C,6,8,-3,0.6,0.9,0.9
Cn1c(SCc2ccccn2)nnc1-c1ccccc1,13,-2,0,1,1,1
CC(NC(=O)/C=C/c1cnc2ccccc2n1)C12CC3CC(CC(C3)C1)C2 (stereo unspecified),0,16,0,0.9,0.9,0.8
Cc1cc(C(=O)N2CCc3c([nH]c4ccccc34)C2c2c(F)cccc2Cl)no1 (stereo unspecified),1,57*,-2,0.8,0.8,0.4
CC1CCCC(NC(=O)C2CCN(S(=O)(=O)N3CCCCCC3)CC2)C1C (stereo unspecified),2,-1,0,1,1.1,1
CN(C)c1ccc(N=Cc2ccco2)cc1,28,48,0,0.4,0.6,0.5

# Bioassay records (PubChem)
